In the library only some 2.8% were active in any assay of this set; here they are far more common.
PAFAH2 FP inh: PAFAH2 (human) inhibition; inhibition, % at 3.39 µM; Q99487; AID 492956; recombinant PAFAH2, FP-rhodamine activity probe, fluorescence polarization; hit rate 0.99% among 340,000;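 active means inhibition above the mean over all tested compounds plus 3 SD, cut at about 30% in these data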;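 further: inhibitors block probe labeling of enzyme so polarization drops; 0% = enzyme with DMSO and 100% = wells lacking PAFAH2 protein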
pPAFAH FP inh: inhibitors of human plasma PAF acetylhydrolase (pPAFAH). Q13093. recombinant pPAFAH, FP-rhodamine probe fluorescence polarization. inhibition, % at 3.39 µM. hit rate 1.5% among 330,000. AID 463082;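 active means inhibition above the mean inhibition across the screen plus 3 SD, cut at about 25% in these data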;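 further: inhibitors block binding of the rhodamine activity-based probe so polarization drops; 0% = enzyme with DMSO and 100% = wells lacking pPAFAH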
Target sequence (Q13093 whole entry, looked up): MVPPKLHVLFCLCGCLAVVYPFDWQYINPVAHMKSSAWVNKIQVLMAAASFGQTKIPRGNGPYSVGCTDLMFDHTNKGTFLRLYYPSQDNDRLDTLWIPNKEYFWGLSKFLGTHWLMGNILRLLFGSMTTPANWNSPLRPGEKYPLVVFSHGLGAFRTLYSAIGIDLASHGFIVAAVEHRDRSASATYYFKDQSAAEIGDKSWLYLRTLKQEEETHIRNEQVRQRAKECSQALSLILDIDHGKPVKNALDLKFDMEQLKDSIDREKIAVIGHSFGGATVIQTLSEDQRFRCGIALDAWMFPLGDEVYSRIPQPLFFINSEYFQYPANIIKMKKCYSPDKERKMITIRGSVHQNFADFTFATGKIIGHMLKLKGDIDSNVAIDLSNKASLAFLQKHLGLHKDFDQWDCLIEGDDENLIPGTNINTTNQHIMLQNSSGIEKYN
ASAP1 GAP inh: inhibitors of human ASAP1 ArfGAP activity; Q9ULH1; inhibition, % at 16.5 µM; hit rate 0.19% among 360,000; ASAP1-stimulated ARF1 GTP hydrolysis, GDP FP detection; AID 624377; in the data active means inhibition above about 25%;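 further: 0% = vehicle with enzyme and substrate and 100% = no enzyme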
PAFAH1B3 inh: blocks human PAF acetylhydrolase 1B catalytic subunit 3; recombinant PAFAH1B3, FP-rhodamine probe, fluorescence polarization; AID 492972; hit rate 0.28% among 340,000; Q15102; inhibition, % at 3.39 µM;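 active means inhibition above the screen-wide average of all tested compounds plus 3 SD, cut at about 25% in these data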;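 further: 0% = enzyme with DMSO only and 100% = wells lacking PAFAH1B3 protein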
ARFGAP1 inhibitor: inhibits rat ARF GTPase activating protein 1 | Q62848 | AID 651572 | hit rate 0.26% among 360,000 | Arfgap1-stimulated ARF1 GTP hydrolysis, GDP FP detection | inhibition, % at 16.5 µM;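 active means inhibition above a per-plate limit, mean inhibition of low control wells plus 3 SD, cut at about 25% in these data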;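 further: 0% = DMSO wells with enzyme and 100% = wells lacking Arfgap1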
Target sequence (Q62848 1-136 limits assumed): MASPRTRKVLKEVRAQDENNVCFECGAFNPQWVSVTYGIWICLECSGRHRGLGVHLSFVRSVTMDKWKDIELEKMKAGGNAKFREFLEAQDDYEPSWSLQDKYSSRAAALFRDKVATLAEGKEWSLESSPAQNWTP
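Material – truncated rat Arfgap1 GAP domain · Buffer or medium – HEPES-based buffer, pH 7.5 · Reagent – human ARF1(Δ1-17)-GTP substrate · Dosing – 16.5 µM single point, 1.26% DMSO · Schedule – GTP hydrolysis reaction 2 h at 25 °C · Technique – GDP detection by fluorescence polarization · Benchmarks – No-Arfgap1 wells (100%) versus DMSO full-reaction wells (0%) · Repeats – single replicate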
PAFAH1B2 inh: inhibitors of human PAFAH1B2; P68402; recombinant PAFAH1B2, FP-rhodamine activity probe, fluorescence polarization; inhibition, % at 3.39 µM; hit rate 1.2% among 340,000;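 active means inhibition above the mean of all tested compounds plus 3 SD, cut at about 24% in these data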;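 further: 0% = enzyme with DMSO and 100% = wells lacking PAFAH1B2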
* = called active by the depositor.

For CC(C)(C)c1ccc(OCC(=O)N2CCN(c3ncccn3)CC2)cc1 the results were PAFAH2 FP inh 16, pPAFAH FP inh 26*, PAFAH1B3 inh -4 and PAFAH1B2 inh 3.
Screening Brc1ccc(CSc2nnc(-c3cnccn3)n2Cc2ccco2)cc1 returned PAFAH2 FP inh -2, pPAFAH FP inh 8, ASAP1 GAP inh 6, PAFAH1B3 inh 1, ARFGAP1 inhibitor 3 and PAFAH1B2 inh 30*.
Screening N=c1c[n+](-c2ccc(Cl)cc2)[n-]o1 returned PAFAH2 FP inh 9, pPAFAH FP inh 9, ASAP1 GAP inh -5, PAFAH1B3 inh -1, ARFGAP1 inhibitor 10 and PAFAH1B2 inh 31*.
COc1ccc(Oc2coc3cc(OC(=O)N4CCOCC4)ccc3c2=O)cc1 was read as PAFAH2 FP inh 9, pPAFAH FP inh 34*, ASAP1 GAP inh 3, PAFAH1B3 inh -4, ARFGAP1 inhibitor 12 and PAFAH1B2 inh -4.
For COc1cccc2c(=O)c3cccc(N)c3[nH]c12 the results were PAFAH2 FP inh 10, pPAFAH FP inh 31*, ASAP1 GAP inh -12, PAFAH1B3 inh 11, ARFGAP1 inhibitor -2 and PAFAH1B2 inh 0.
`CC(C(=O)N1CCc2ccccc21)n1cnc2c1c(=O)n(C)c(=O)n2C` (stereo unspecified) gave PAFAH2 FP inh 1, pPAFAH FP inh -3, ASAP1 GAP inh -2, PAFAH1B3 inh 6, ARFGAP1 inhibitor -6 and PAFAH1B2 inh -2.
For COC(=O)C1=C(C)N(C)C(=O)NC1c1cc2c(cc1[N+](=O)[O-])OCO2 (stereo unspecified) the results were PAFAH2 FP inh -14, pPAFAH FP inh 16, ASAP1 GAP inh 2, PAFAH1B3 inh 5, ARFGAP1 inhibitor -3 and PAFAH1B2 inh 15.
`COc1ccccc1-c1cnc(C(O)c2ccc(CN3CCCC3)cc2)[nH]1` (stereo unspecified) gave ASAP1 GAP inh -3 and ARFGAP1 inhibitor 18.
`O=C(CCC1CCCN(C(=O)c2ccc3c(c2)OCO3)C1)N1CCN(c2ccccn2)CC1` (stereo unspecified) gave PAFAH2 FP inh -3, pPAFAH FP inh 27*, ASAP1 GAP inh 1, PAFAH1B3 inh 5, ARFGAP1 inhibitor -11 and PAFAH1B2 inh 3.
Screening C[C@H](O)[C@@H]1CN2CCc3c([nH]c4ccc(-c5ccc6c(c5)OCO6)cc34)[C@@H]2C[C@@H]1N(C)C(=O)Nc1cc(Cl)cc(Cl)c1 returned ASAP1 GAP inh 15 and ARFGAP1 inhibitor 16.
Screening O=C(NCC(c1cccs1)N1CCOCC1)c1ccccc1NS(=O)(=O)c1cccc([N+](=O)[O-])c1 (stereo unspecified) returned PAFAH2 FP inh 7, pPAFAH FP inh 3, ASAP1 GAP inh -1, PAFAH1B3 inh 2, ARFGAP1 inhibitor -3 and PAFAH1B2 inh 8.
For CC(=O)Nc1cccc(-c2ccnc3c2CC(C)(C(=O)Nc2cccc(C(F)(F)F)c2)O3)c1 (stereo unspecified) the results were ASAP1 GAP inh 6 and ARFGAP1 inhibitor 0.
`C#CCOCCOCCOCCNc1nc(N2CCN(C(=O)CCCCCCCCCCNC(=O)Cn3cc(C[C@@H](C)O)nn3)CC2)nc(N2CCN(C(=O)CCCCCCCCCCNC(=O)[C@@H](CCC(=O)O)n3cc(CCCCCN)nn3)CC2)n1` gave PAFAH2 FP inh -4, pPAFAH FP inh 15, ASAP1 GAP inh 0, PAFAH1B3 inh -2, ARFGAP1 inhibitor 7 and PAFAH1B2 inh 1.
For O=C1NC[C@@H](c2ccccc2)OC(=O)[C@@H](Cc2ccc(F)cc2)C/C=C\C[C@@H]1CC(=O)N(CCO)Cc1ccccc1 the results were PAFAH2 FP inh 11, pPAFAH FP inh 26*, ASAP1 GAP inh -6, PAFAH1B3 inh -3, ARFGAP1 inhibitor -2 and PAFAH1B2 inh 64*.
Screening C/C(CC(=O)Nc1ccc(N(C)C)cc1)=N\NC(=O)c1ccc(F)cc1 returned PAFAH2 FP inh -7, pPAFAH FP inh 1, ASAP1 GAP inh -5, PAFAH1B3 inh 5, ARFGAP1 inhibitor 6 and PAFAH1B2 inh 0.
Screening Cc1ccc(Nc2nc(CSc3nnnn3C)cs2)cc1 returned PAFAH2 FP inh 0, pPAFAH FP inh 7, ASAP1 GAP inh 1, PAFAH1B3 inh -1, ARFGAP1 inhibitor 1 and PAFAH1B2 inh -5.
For CCC(CC)C(=O)Nc1ccc(-c2cn3cccnc3n2)cc1 the results were PAFAH2 FP inh -1, pPAFAH FP inh 5, ASAP1 GAP inh -4, PAFAH1B3 inh -1, ARFGAP1 inhibitor 14 and PAFAH1B2 inh -2.
Cc1cccc(N2CCN(C(=O)c3ccccc3NC(=O)C3CC=CCC3C(=O)O)CC2)c1 (stereo unspecified) was read as PAFAH2 FP inh 7, pPAFAH FP inh -4, ASAP1 GAP inh 15, PAFAH1B3 inh 0, ARFGAP1 inhibitor 10 and PAFAH1B2 inh -4.
N=C(N)c1ccc(N=Nc2c(O)ccc3c2[nH]c2ccccc23)cc1 was read as PAFAH2 FP inh 10, ASAP1 GAP inh 175*, PAFAH1B3 inh 9, ARFGAP1 inhibitor active and PAFAH1B2 inh 31*.
Cc1cc2nc(-c3ccccc3)c(CC(C)(C)C)n2c(C)c1Br was read as ASAP1 GAP inh 0 and ARFGAP1 inhibitor 11.
Screening CCOc1ccccc1NC1=NCC(=O)N1Cc1ccc(F)cc1 returned PAFAH2 FP inh 0, pPAFAH FP inh 32*, ASAP1 GAP inh -4, PAFAH1B3 inh -3, ARFGAP1 inhibitor -14 and PAFAH1B2 inh 0.
Cc1cccc(NC(=S)NNC(=O)c2csc3c2CCC(C)C3)c1 (stereo unspecified) was read as PAFAH2 FP inh 17, pPAFAH FP inh 27*, ASAP1 GAP inh -3, PAFAH1B3 inh 20, ARFGAP1 inhibitor 2 and PAFAH1B2 inh 9.
Cn1nnc(NC(=O)CSc2ccc(Cl)cc2)n1 was read as PAFAH2 FP inh -8, pPAFAH FP inh 3, ASAP1 GAP inh -9, PAFAH1B3 inh -1, ARFGAP1 inhibitor 2 and PAFAH1B2 inh 25*.
`COc1ccccc1Nc1nc(-c2sc(N)nc2C)cs1` gave PAFAH2 FP inh 13, pPAFAH FP inh 27*, ASAP1 GAP inh 10, PAFAH1B3 inh 16, ARFGAP1 inhibitor 16 and PAFAH1B2 inh 7.
`N/C(=N/OC(=O)c1ccccc1Cl)c1ncc([N+](=O)[O-])s1` gave PAFAH2 FP inh 18, pPAFAH FP inh 13, ASAP1 GAP inh 4, PAFAH1B3 inh 11, ARFGAP1 inhibitor -1 and PAFAH1B2 inh 26*.
For CC(=O)N1CCN(c2ccc(NC(=O)c3cc4ccccc4o3)cc2)CC1 the results were PAFAH2 FP inh -4, pPAFAH FP inh 26*, ASAP1 GAP inh 16, PAFAH1B3 inh 1, ARFGAP1 inhibitor 2 and PAFAH1B2 inh 3.
For CCN(C(=O)CSc1nc2ccccc2o1)c1c(N)n(Cc2ccccc2)c(=O)[nH]c1=O the results were PAFAH2 FP inh -7, pPAFAH FP inh 29*, ASAP1 GAP inh -4, PAFAH1B3 inh -1, ARFGAP1 inhibitor 4 and PAFAH1B2 inh -1.
